Experimental data taken from ChEMBL document CHEMBL1157562, “Piperazinyl glutamate pyridines as potent orally bioavailable P2Y12 antagonists for inhibition of platelet aggregation” (J Med Chem, 2010).

What was measured:
P2Y purinoceptor 12 = P2Y purinoceptor 12 (Homo sapiens, UniProt Q9H244); experiment: Displacement of [33P]ADP from human recombinant P2Y12 receptor expressed in CHO cells; type: cell-based
Outline: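 Washed membranes from CHO cells expressing synthetic human P2Y12, incubated 1 h at room temperature with 0.2 nM 33P-MeSADP in 50 mM Tris/100 mM NaCl/1 mM EDTA. Compound was tested as a 7-point 3-fold series in triplicate. Nonspecific binding was defined with 300 nM 2-MeSADP, followed by filtration.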

[1] = Antiplatelet aggregation activity against adenosine diphosphate-induced human platelet rich plasma assessed as inhibition of platelet aggregation by turbidimetric method; type: functional; conditions: Homo sapiens, Platelet, Plasma
Outline: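 Human PRP, prepared by two-step centrifugation and adjusted to 330 000 platelets/μL with PPP. Compound was preincubated 5 min at 37 °C in 0.5% DMSO, then 20 μM ADP was added. OD626 was read kinetically for 15 min at 37 °C with mixing between reads.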

Platelet = experiment: Relative potency, ratio of IC50 for drug to IC50 for AZD-6140 for platelet aggregation in human platelet rich plasma; type: functional
[2] = Clearance in Sprague-Dawley rat at 2 mg/kg, iv and 5 mg/kg, po; type: ADME, organism-based; conditions: in vivo
Outline: (§1)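 Rats received 2 mg/kg iv infusion or 5 mg/kg po, in 50% PEG400/40% PBS/10% ethanol.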

[3] = Volume of distribution at steady state in Sprague-Dawley rat at 2 mg/kg, iv and 5 mg/kg, po; type: ADME, organism-based; conditions: in vivo, read-out: Vdss; outline: as §1
[4] = Half life in Sprague-Dawley rat at 2 mg/kg, iv and 5 mg/kg, po; type: ADME, organism-based; conditions: in vivo; outline: as §1
in vivo = conditions: Sprague-Dawley, rat, po, 5 mg/kg

Chain of P2Y purinoceptor 12 (Q9H244 whole entry): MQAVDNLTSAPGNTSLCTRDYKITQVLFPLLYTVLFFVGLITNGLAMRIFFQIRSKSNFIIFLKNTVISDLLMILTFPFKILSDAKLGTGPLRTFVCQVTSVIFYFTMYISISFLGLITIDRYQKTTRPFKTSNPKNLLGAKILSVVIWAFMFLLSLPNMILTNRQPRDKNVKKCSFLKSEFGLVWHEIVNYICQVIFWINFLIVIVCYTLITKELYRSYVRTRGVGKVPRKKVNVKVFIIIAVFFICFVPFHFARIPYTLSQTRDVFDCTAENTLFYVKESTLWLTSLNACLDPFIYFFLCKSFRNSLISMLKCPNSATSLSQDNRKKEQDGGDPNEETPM

Row | Compound | Ki (P2Y purinoceptor 12) | IC50 [1] | Ratio IC50 (Platelet) | clearance [2] | Vd [3] | half-life [4] | bioavailability (in vivo)
1 | CCCCCOC(=O)N1CCN(C(=O)[C@H](CCC(=O)O)NC(=O)c2cc(N3CCC(N(C)C)CC3)cc(-c3ccccc3)n2)CC1 | 22 nM | 1800 nM | 2.1 | 81 mL/min/kg | 2.3 L/kg | 18 min | 
2 | CCCCCOC(=O)N1CCN(C(=O)[C@H](CCC(=O)O)NC(=O)c2cc(C(=O)N3CCOCC3)cc(-c3ccccc3)n2)CC1 | 4.4 nM | 710 nM | 1 | 51 mL/min/kg | 1.1 L/kg | 14.4 min | 
3 | CCCCCOC(=O)N1CCN(C(=O)[C@H](CCC(=O)O)NC(=O)c2cc(OC3CCN(C(C)=O)CC3)cc(-c3ccccc3)n2)CC1 | 3.6 nM | 1800 nM | 1.8 | 36 mL/min/kg | 0.58 L/kg | 12 min | 
4 | CCOC(=O)N1CCN(C(=O)[C@H](CCC(=O)O)NC(=O)c2cccc(-c3ccccc3)n2)CC1 | 209 nM | 71000 nM |  | 98 mL/min/kg | 15.5 L/kg | 108 min | 34%
5 | CCCCCOC(=O)N1CCN(C(=O)[C@H](CCC(=O)O)NC(=O)c2cc(OCC3CCN(C(C)C)CC3)cc(-c3ccccc3)n2)CC1 | 5.5 nM | 380 nM | 0.5 | 63 mL/min/kg | 3.4 L/kg | 36 min | 
6 | CCCCCOC(=O)N1CCN(C(=O)[C@H](CCC(=O)O)NC(=O)c2cc(N3CCC(CN(C)C)CC3)cc(-c3ccccc3)n2)CC1 |  |  | 1.3 | 92 mL/min/kg | 2.1 L/kg | 18 min | 
7 | CCCCCOC(=O)N1CCN(C(=O)[C@H](CCC(=O)O)NC(=O)c2cc(OC(=O)N3CCCC3)cc(-c3ccccc3)n2)CC1 | 7.7 nM | 1800 nM | 1 | 46 mL/min/kg | 2.3 L/kg | 36 min | 
8 | CCCCCOC(=O)N1CCN(C(=O)[C@H](CCC(=O)O)NC(=O)c2cc(N3CCC(N)CC3)cc(-c3ccccc3)n2)CC1 | 17 nM | 1100 nM | 1.2 | 32 mL/min/kg | 0.38 L/kg | 6 min | 
9 | CCCCCOC(=O)N1CCN(C(=O)[C@H](CCC(=O)O)NC(=O)c2cc(OC3CCN(CCOC)CC3)cc(-c3ccccc3)n2)CC1 | 9.9 nM | 1700 nM | 1.7 | 94 mL/min/kg | 5.2 L/kg | 38.4 min | 
10 | CCCCCOC(=O)N1CCN(C(=O)[C@H](CCC(=O)O)NC(=O)c2cc(C(=O)N3CCC(N(C)C)CC3)cc(-c3ccccc3)n2)CC1 | 5.4 nM | 580 nM | 1 | 37 mL/min/kg | 0.77 L/kg | 12 min | 
11 | CCCCCOC(=O)N1CCN(C(=O)[C@H](CCC(=O)O)NC(=O)c2cc(CCCN(CC)CC)cc(-c3ccccc3)n2)CC1 | 22 nM | 1100 nM | 1.6 | 96 mL/min/kg | 9.2 L/kg | 66 min | 
12 | CCCCCOC(=O)N1CCN(C(=O)[C@H](CCC(=O)O)NC(=O)c2cc(OCC3CCN(CCOC)CC3)cc(-c3ccccc3)n2)CC1 | 5.3 nM | 550 nM | 0.73 | 141 mL/min/kg | 10.9 L/kg | 53.4 min | 
13 | CCCCCOC(=O)N1CCN(C(=O)[C@H](CCC(=O)O)NC(=O)c2cc(CCCN(C)C)cc(-c3ccccc3)n2)CC1 | 1 nM | 1300 nM | 1.3 | 38 mL/min/kg | 3.2 L/kg | 60 min | 
14 | CCOC(=O)N1CCN(C(=O)[C@H](CCC(=O)O)NC(=O)c2cc(N3CCOCC3)cc(-c3ccccc3)n2)CC1 | 39 nM | 25000 nM | 22 | 58 mL/min/kg | 3.4 L/kg | 42 min | 
15 | CCCCCOC(=O)N1CCN(C(=O)[C@H](CCC(=O)O)NC(=O)c2cc(OCC3CCNCC3)cc(-c3ccccc3)n2)CC1 | 4.5 nM | 820 nM | 0.82 | 62 mL/min/kg | 1.3 L/kg | 12 min | 
16 | CCCCCOC(=O)N1CCN(C(=O)[C@H](CCC(=O)O)NC(=O)c2cc(OC(=O)N3CCOCC3)cc(-c3ccccc3)n2)CC1 | 4.8 nM | 1700 nM | 0.99 | 220 mL/min/kg | 31 L/kg | 96 min | 
17 | CCCCCOC(=O)N1CCN(C(=O)[C@H](CCC(=O)O)NC(=O)c2cc(CCCNCC(C)C)cc(-c3ccccc3)n2)CC1 | 12 nM | 1000 nM | 1.5 | 112 mL/min/kg | 5.6 L/kg | 36 min | 
18 | CCCCCOC(=O)N1CCN(C(=O)[C@H](CCC(=O)O)NC(=O)c2cc(OC(=O)N(C)CC3CCOCC3)cc(-c3ccccc3)n2)CC1 | 45 nM | 470 nM | 0.82 | 109 mL/min/kg | 8.6 L/kg | 78 min | 
19 | CCCCCOC(=O)N1CCN(C(=O)[C@H](CCC(=O)O)NC(=O)c2cc(N3CCC(N4CCCC4)CC3)cc(-c3ccccc3)n2)CC1 | 9 nM | 1200 nM | 0.57 | 52 mL/min/kg | 7.3 L/kg | 96 min | 

Row | Compound | Ki (P2Y purinoceptor 12) | IC50 [1] | Ratio IC50 (Platelet) | clearance [2] | Vd [3] | half-life [4] | bioavailability (in vivo)
20 | CCCCCOC(=O)N1CCN(C(=O)[C@H](CCC(=O)O)NC(=O)c2cc(C(=O)N3CCC(OC)CC3)cc(-c3ccccc3)n2)CC1 | 3.2 nM | 460 nM | 0.99 | 54 mL/min/kg | 1.2 L/kg | 15 min | 
21 | CCCCCOC(=O)N1CCN(C(=O)[C@H](CCC(=O)O)NC(=O)c2cc(C(=O)N3CCN(C)CC3)cc(-c3ccccc3)n2)CC1 | 5.8 nM | 530 nM | 0.72 |  |  |  | 
22 | CCCCCOC(=O)N1CCN(C(=O)[C@H](CCC(=O)O)NC(=O)c2cc(C(=O)NC3CCOCC3)cc(-c3ccccc3)n2)CC1 | 4.6 nM | 5600 nM | 10 |  |  |  | 
23 | CCCCCOC(=O)N1CCN(C(=O)[C@H](CCC(=O)O)NC(=O)c2cc(OC3CCN(C(=O)OCC)CC3)cc(-c3ccccc3)n2)CC1 | 6.5 nM | 8200 nM | 8.1 |  |  |  | 
24 | CCCCCOC(=O)N1CCN(C(=O)[C@H](CCC(=O)O)NC(=O)c2cc(N3CCC(CO)CC3)cc(-c3ccccc3)n2)CC1 | 2.4 nM | 1800 nM | 6.3 |  |  |  | 
25 | CCCCOC(=O)N1CCN(C(=O)[C@H](CCC(=O)O)NC(=O)c2cc(OCC3CCN(C(=O)COC)CC3)cc(-c3ccccc3)n2)CC1 | 2.6 nM | 1500 nM | 1.4 |  |  |  | 
26 | CCOC(=O)N1CCN(C(=O)[C@H](CCC(=O)O)NC(=O)c2cc(N3CCC(CO)CC3)cc(-c3ccccc3)n2)CC1 | 54 nM | 19000 nM | 22 |  |  |  | 
27 | CCCCCOC(=O)N1CCN(C(=O)[C@H](CCC(=O)O)NC(=O)c2cc(NC(=O)NCC3CCNCC3)cc(-c3ccccc3)n2)CC1 | 1.4 nM | 5600 nM | 3.8 |  |  |  | 
28 | CCOC(=O)N1CCN(C(=O)[C@H](CCC(=O)O)NC(=O)c2cc(N3CCCCC3)cc(-c3ccccc3)n2)CC1 | 112 nM | 29000 nM | 34 | 34 mL/min/kg | 1.3 L/kg | 24 min | 
29 | CCCCCOC(=O)N1CCN(C(=O)[C@H](CCC(=O)O)NC(=O)c2cc(NC(=O)C(F)(F)F)cc(-c3ccccc3)n2)CC1 | 9.1 nM | 8200 nM | 8.2 |  |  |  | 
30 | CCCNc1cc(C(=O)N[C@@H](CCC(=O)O)C(=O)N2CCN(C(=O)OCC)CC2)nc(-c2ccccc2)c1 |  | 28000 nM | 28 | 85 mL/min/kg | 3.8 L/kg | 30 min | 80%
31 | CCCCCOC(=O)N1CCN(C(=O)[C@H](CCC(=O)O)NC(=O)c2cc(C(=O)NCC)cc(-c3ccccc3)n2)CC1 | 13 nM | 9700 nM | 13 |  |  |  | 
32 | CCCCCOC(=O)N1CCN(C(=O)[C@H](CCC(=O)O)NC(=O)c2cc(OC3CCN(C(C)C)CC3)cc(-c3ccccc3)n2)CC1 | 7 nM | 480 nM | 0.68 |  |  |  | 
33 | CCCCCOC(=O)N1CCN(C(=O)[C@H](CCC(=O)O)NC(=O)c2cc(OCC3CCN(C)CC3)cc(-c3ccccc3)n2)CC1 | 5.3 nM | 330 nM | 0.62 | 130 mL/min/kg | 6.9 L/kg | 36 min | 
34 | CCCCOC(=O)N1CCN(C(=O)[C@H](CCC(=O)O)NC(=O)c2cc(NCCOC)cc(-c3ccccc3)n2)CC1 | 2.4 nM | 3200 nM | 2.4 |  |  |  | 
35 | CCOC(=O)N1CCN(C(=O)[C@H](CCC(=O)O)NC(=O)c2cc(NCCO)cc(-c3ccccc3)n2)CC1 | 117 nM | 12000 nM | 14 |  |  |  | 
36 | CCCCCOC(=O)N1CCN(C(=O)[C@H](CCC(=O)O)NC(=O)c2cc(OC(=O)N(C)C3CCOC3)cc(-c3ccccc3)n2)CC1 (stereo partly specified) | 2.3 nM | 470 nM | 0.59 |  |  |  | 
37 | CCCCCOC(=O)N1CCN(C(=O)[C@H](CCC(=O)O)NC(=O)c2cc(OC3CCN(C(=O)C(F)(F)F)CC3)cc(-c3ccccc3)n2)CC1 | 19 nM | 4700 nM | 4.4 |  |  |  | 
38 | CCCCCOC(=O)N1CCN(C(=O)[C@H](CCC(=O)O)NC(=O)c2cc(OC3CCNCC3)cc(-c3ccccc3)n2)CC1 | 3.5 nM | 500 nM | 0.64 |  |  |  | 
